In the RNAGym collection of RNA variant scans (doi:10.1126/science.aae0568):
Fewer inactive variants are shown than the library holds.

B1: tRNA (parent)
chain: GUUCCGUUGGCGUAAUGGUAACGCGUCUCCCUCCUAAGGAGAAGACUGCGGGUUCGAGUCCCGUACGGAACG

Variants of: B1
Assay: yeast fitness relative to wild type (ratio to wild type); higher = fitter; tRNA-Arg(CCU), competitive growth, 37 C, YPD
Method in brief: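 Variants of the tRNA-Arg(CCU) gene, chemically synthesised with a 3% per-site mutation rate at 69 sites, were placed at the native genomic locus in Saccharomyces cerevisiae. The pooled strains were competed in YPD at 37°C for 24 hours in six parallel replicates. Gene amplicons from the start population and from each end population were read by 100-nucleotide paired-end sequencing. Darwinian fitness relative to wild type came from changes in genotype frequencies; genotypes needed ≥ 100 starting reads, and estimates < 0.5 were set to 0.5.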

Variant	yeast fitness
GUCCCGUUGGCGUAAUGGUAACGCGUCUCCCUCCUAAGGAGAAGACUGCGGGUCCGAGUCGCGUACGGAACG [U3C U54C C61G]	0.577
GUUCCGUUGGAGUAAUGGUAACGCGUCUCCCUCCUAAGGAGAGGACUGCGGGUUCGAGUCCCGUACGGAACG [C11A A43G]	0.621
GUUCCGUUGGCGUAAUGGUAACGCGUCUCCCUCCUAAGGAGACGACUGCGGCUUCGAGUCCCGUACGGAACG [A43C G52C]	0.74
GUUCCGUUGGUGUGAUGGUAACGCGUCUCCCUCCCAAGGAGAAGACUGCGGGUUCGAGUCCCGUACGGAUCG [C11U A14G U35C A70U]	≤ 0.5
GUUCCGUUGGCGUAAUGGUAUCGCGUCUCCCUCCUAUGGAGAAGACUGCGGGUUCGAGUCCCGUCUGGAACG [A21U A37U A65C C66U]	≤ 0.5
GUUCCGUUGGCGUAAUGGUAACGCGUCUCGCUUCUAAGGAGAAGACUGCGGGUUCGACUCCCGAAUGGAACG [C30G C33U G58C U64A C66U]	≤ 0.5
GCUCCGUUGGCGUAAGGGUAACGCGUCUCCCUCCUAAGGAGAAGACUGCGGGUUCCAGUCCCGUACGGAACG [U2C U16G G56C]	≤ 0.5
GUUCAGUUGGCGUAAUGGUAACGCGUCUCCCUCCUAAGGUGAAGACUCCGGGUUCGAGUCCCAUACGGAACG [C5A A40U G48C G63A]	≤ 0.5
GUUCCGUUGGCGUAAUGGUAACGCGGCUCCCUCCUAAGGAGAAAACUGCGGGUUCGAGUCCCGUACGGAACG [U26G G44A]	0.87
GUUCCGUUGGCGUGAUGGUAACGCGUCUCCCUCCUAAGGAGAAGACUGCGGGUUCGGGUCCCGUACGGAACG [A14G A57G]	0.905
GUUCCGUUGGCGUAAUGGUAACGCGUCUCCCUCCUAAGGAGAAGACUGCGGGUUCGAGCCCCGUGCGGAACG [U59C A65G]	0.938
GUUCGAUUGGCGUAAUGGUAACGCGUCUCCCUCCUAAGGAGAAGACUGCGGGGUCGCGUCCCGUACGGAACG [C5G G6A U53G A57C]	≤ 0.5
GUUACGUUGGCGUAAUGGUAACGCGUCUCCCUCCCAAGGAGAAGACUGCGGGUUCGAGUCCCGUAAGGAACG [C4A U35C C66A]	≤ 0.5
GUUCCGUUGGCGUAAUGCUAACGCGUCUCUCUCCUAAGGAGGAGACUGCGGGUUAGAGUCCCGUACGGAACG [G18C C30U A42G C55A]	0.533
GUUCCGUUGGUGUAAUGGUAAUGCGUCUCCCUCCUAAGGAGAAGACUGCGGGUUCGUGUCCCGUACGGAACG [C11U C22U A57U]	0.512
GUUCCCUUGGAGUAAUGGUAACGCGUCUCCCUCCUAAGGAGAAGACUGCGGGUUCGAGUCCCGUACGGAACG [G6C C11A]	0.659
GUUCCGUUGGCGUAUUGGUAACGAAUCUCCCUCCUAAGGAGAAGACCGCGGCUUCGAGUCCCGUACGGAACG [A15U C24A G25A U47C G52C]	≤ 0.5
GUUCCGUUGGCGUAAUGGUAACGAGUCUCCCUGCUAAGGCGAAGACUGCGGGUUUGAGUCCCGUACAGAACG [C24A C33G A40C C55U G67A]	≤ 0.5
GGUCCGUUGGCGUAAUGGUAACGCGUCUCCUUCCUAAGGAGAAGACUGCGGGAUCGAGUCCCGUACGGAACG [U2G C31U U53A]	≤ 0.5

Variant	yeast fitness
GUUCCGUUGGCGUAAUGGUAACGCGUCUCCCUCCUAAGGCGAAGCCUGCGGGUUCGAGUCCCGUACGGAUCG [A40C A45C A70U]	≤ 0.5
GUUCGGUUGGCGCAAUGGUCACGCGUCUCCCGCCUAAGGAGAAGAUUGCGGGUUCGAGUCCCGUACGGAACG [C5G U13C A20C U32G C46U]	0.703
GUUCCGUUGGCGUAAUGGUAGCGCGUCUCCCUCCUAAGGAGAAGACUGCGGGUUCGAGUCGCGGACGGAACG [A21G C61G U64G]	0.586
GUUCCGCUGGCGUAAUGGUAACGCGUCACCCUCCUAAGGAGAAGACUGCGGGUUCGAGUCCCGUACAGAACG [U7C U28A G67A]	0.528
GUACCGUUGGCGUAAUGGUAACGCGUCUCCCUCCUGAGGAGAAGACUGCGGGUUCGAGUCCCGUACGGAACG [U3A A36G]	0.868
GUUCCGUUGGCGUAAUGAUAACGCGUAUCCCUCCUAAGGAGAAGACUACGGGUUCGAGUCCCGUACGGAACG [G18A C27A G48A]	0.612
GUUCGGUUGGCGUAGAGGUGACGCGUCACACUACUUAGGAGAAGACUGCGGGUUCGAGUCCCGUUCGGCACG [C5G A15G U16A A20G U28A C30A C33A A36U A65U A69C]	≤ 0.5
GUUCCGUAGGCGUGAUGGUUACGCGUCUCCCUCCUAAGGAGAAGACUGCGGGUUCGAGUCCCCUAGGGAACG [U8A A14G A20U G63C C66G]	≤ 0.5
GUUCCGUUGGCAUAAUGGUAACGCGUAUCGCUCCUAAGGAGAAGACUGCGGGUUCGAGUCCCGUACGUAACG [G12A C27A C30G G68U]	≤ 0.5
GUUCCGUUGGCGUAAUGGUAACGCGUCUCCCUCUUAAGGAGAACGCGGCGGGUUCGAGUCCCGUACGGAACG [C34U G44C A45G U47G]	≤ 0.5
GUCCCGUUGGCGUAAUGGUAACGCGUCUCCCUCCUAAGGAGCAGACUGCGGGUUCGAGUCCCGUACGGAACG [U3C A42C]	0.85
GUUCCGUUGGCGUAAUGGUAACGUGUCUCCCUCCUAAGGAGAAGACUGCGGGUUCAAGUCCCGUACAGAACG [C24U G56A G67A]	0.731
GUUCGGUUGGCGUAAUGGUAGCGCGUCUCCCUCCUAAGGAGAAGACUGCGGGUUCGAGUCCUGUACGGAACG [C5G A21G C62U]	0.677
GUUCCGUUGGCGUAAUGGUAACGCGUCUCCCUCCUAAGGAGAAGACUGUGGGUUCGAGUCCCGUAAGGAACG [C49U C66A]	0.815
GUUCCGUUGGCCUAAUGGUAAGACGUCUCCCUCCUACGGAGACGACUGCGGGUUCGAGUCCCGUACGAAACG [G12C C22G G23A A37C A43C G68A]	≤ 0.5
GUUCCGUUGGCGUAAUGGUUACGCGUCUCCCUCCUAACGAGAAGACUGCGGGUUCGAGUCCCGUACGGAACG [A20U G38C]	0.775
GUUCCGUUGGCGUAAUGGUAACGCGUCUCCCUCCUAAGGAGAAGACUGCGGGUUGGAGUUCCGUACGCAACG [C55G C60U G68C]	≤ 0.5
GUUCCGUUGGCGUAAUAGUAACGCGUCUCCCUCCUAAGGAGAAGACUGCGGGUUCGAGACCCGUACGGAACG [G17A U59A]	0.759
GUUCCGUUGGCGUAAUGGUAACGAGUCUCCCUUAUAAGGAGAUGAGUGCGGGUUCGAGUCCCGUACGGAACG [C24A C33U C34A A43U C46G]	≤ 0.5
